Hits are enriched below; roughly 2.3% of the tested compounds scored in any of these assays.
TRPC4 potent = allosterically enhances the mouse TRPC4 cation channel. Q9QUQ5. HEK293 TRPC4beta/mu-opioid, DAMGO EC20, Fluo-4 Ca2+ flux; active compounds read high. B-score at 10 µM. actives 0.42% (n = 310,000). AID 2227;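 active = B-score of calcium response area above 5 SD of library B-scores, with initial fluorescence ratio within 5 SD of library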;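 also: B-score of integrated fluorescence ratio over time as area under calcium response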
TRPC6 act = activates the mouse TRPC6 cation channel; Q61143; HEK293-TRPC6 membrane potential dye fluorescence; active compounds read high; B-score at 10 µM; actives 0.13% (n = 310,000);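 active = B-score of the integrated fluorescence ratio above library mean plus 3 SD, and starting fluorescence ratio within library mean plus 5 SD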;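 also: higher score means more depolarization so channel activation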
Target sequence (Q61143 whole entry, looked up): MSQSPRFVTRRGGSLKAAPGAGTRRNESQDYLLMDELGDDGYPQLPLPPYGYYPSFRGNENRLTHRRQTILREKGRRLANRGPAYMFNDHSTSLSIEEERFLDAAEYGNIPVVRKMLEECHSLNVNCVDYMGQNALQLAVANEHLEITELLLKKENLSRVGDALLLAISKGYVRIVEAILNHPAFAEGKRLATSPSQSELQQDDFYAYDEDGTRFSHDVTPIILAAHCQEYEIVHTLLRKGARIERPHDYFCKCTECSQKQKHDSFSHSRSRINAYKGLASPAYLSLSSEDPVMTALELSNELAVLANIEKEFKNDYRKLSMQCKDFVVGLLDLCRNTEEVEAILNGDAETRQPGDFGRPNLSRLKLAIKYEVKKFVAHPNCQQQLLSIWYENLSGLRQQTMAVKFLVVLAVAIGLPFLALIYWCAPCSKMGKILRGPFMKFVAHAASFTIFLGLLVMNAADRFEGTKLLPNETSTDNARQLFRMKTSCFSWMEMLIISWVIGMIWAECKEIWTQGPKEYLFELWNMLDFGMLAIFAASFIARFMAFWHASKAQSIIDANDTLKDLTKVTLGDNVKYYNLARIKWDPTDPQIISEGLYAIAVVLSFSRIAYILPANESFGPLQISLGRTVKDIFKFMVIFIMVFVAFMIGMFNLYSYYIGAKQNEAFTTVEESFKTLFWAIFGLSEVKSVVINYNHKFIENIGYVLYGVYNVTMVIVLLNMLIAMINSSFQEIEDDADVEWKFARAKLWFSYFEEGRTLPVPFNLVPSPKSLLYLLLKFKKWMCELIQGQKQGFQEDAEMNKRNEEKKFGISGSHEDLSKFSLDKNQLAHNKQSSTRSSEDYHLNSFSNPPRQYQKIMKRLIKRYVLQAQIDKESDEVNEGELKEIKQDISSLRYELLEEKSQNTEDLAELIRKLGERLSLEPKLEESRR
TRPC4 block = TRPC4 (mouse) channel inhibition | actives 0.39% (n = 300,000) | B-score at 10 µM | HEK293 TRPC4beta/mu-opioid, DAMGO-evoked Fluo4 calcium flux; active compounds read low;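 active = B-score over 3 SD under the library average, no early fluorescence shift, positive overall ratio signal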
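Assay system: HEK293 cells with stable TRPC4beta plus mu-opioid receptor expression; Probe or stimulus: DAMGO in two steps, submaximal then maximal; Dosing: single-point compound dosing; Measured by: Fluo4 calcium-dye fluorescence, kinetic read; Read-out basis: B score from integrated Fluo4 fluorescence ratio.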
TRPC6 inh = blocks the mouse TRPC6 cation channel; Q61143; actives 1.1% (n = 310,000); HEK293-TRPC6, membrane potential dye, ACh-evoked depolarization; active compounds read low; B-score at 10 µM; AID 2553;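 active = B-score under library mean minus 3 SD, initial fluorescence not abnormally high, positive integrated signal ratio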;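 also: B-score derived from integrated fluorescence ratio over the kinetic read; more negative B-score means stronger inhibition of depolarization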
TRPC4 agonist = opens the mouse TRPC4 cation channel; actives 0.49% (n = 310,000); Q9QUQ5; HEK293 TRPC4beta/mu-opioid, Fluo4 calcium fluorescence; active compounds read high; B-score at 10 µM;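 active = B-score above 5 SD of library B-scores, and initial fluorescence ratio not above library mean plus 5 SD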;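 also: positive B-score marks a calcium rise read as TRPC4 activation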
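Material: TRPC4beta and mu-opioid receptor HEK293 stable cells | Incubation: 45 min room-temperature Fluo4 loading, 110 s read | Detection: Kinetic Fluo4 calcium fluorescence | Measure: Integrated baseline-normalised fluorescence ratio, converted to per-well B score | Benchmarks: Low control buffer alone, high control maximal DAMGO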
TRPC4 spec 2 = mouse TRPC4 off-target activity of TRPC6 inhibitors, second screen. HEK293 TRPC4/MOR, membrane potential dye fluorescence; channel activated by saturating DAMGO dose. actives 42% (n = 920). shares compounds with TRPC6 inh. inhibition, % at 10 µM;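 active = compounds whose fluorescence signal differed from control wells by over 3 SD, either direction, in both duplicate plates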
TRPC4 spec = selectivity of TRPC6 inhibitors: effect on mouse TRPC4; shares compounds with TRPC6 inh; HEK293 TRPC4/mu-opioid, membrane potential fluorescence; activity change, negative = inhibition, % at 10 µM; actives 61% (n = 920);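 active = rise or fall in signal beyond 3 SD of buffer-only wells in both replicate plates, either sign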;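 also: integrated kinetic ratio of fluorescence range over baseline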
HEK293 MPD ctr 2-1 = parental HEK293 nonspecific activity of TRPC6 inhibitors, second screen. shares compounds with TRPC6 inh. parental HEK293 membrane potential dye fluorescence; maximal acetylcholine challenge after compound addition. signal change vs control, % at 10 µM. actives 31% (n = 920). AID 2779;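 active = membrane potential signal moving either way by over 3 SD of the maximum-effect control, in both duplicate plates, meaning non-specific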
HEK293 MPD ctr-1 = parental HEK293 nonspecific activity of TRPC6 inhibitors. parental HEK293 membrane potential dye fluorescence. shares compounds with TRPC6 inh. actives 60% (n = 920). membrane potential signal change, % at 10 µM;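 active = membrane potential signal shifting up or down by more than 3 SD of buffer-only wells, on both duplicate plates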
HEK293 MPD ctr-2 = parental HEK293 nonspecific activity of TRPC6 modulators; AID 488924; membrane potential dye fluorescence; shares compounds with TRPC6 inh; actives 51% (n = 2,400); membrane potential signal change, % at 10 µM;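 active = membrane potential signal moves up or down beyond 5 SD from buffer-only wells, on both duplicate plates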
HEK293 MPD ctr 2-2 = parental HEK293 nonspecific activity of TRPC6 modulators, second screen | shares compounds with TRPC6 inh | membrane potential dye fluorescence; after compound, maximal acetylcholine stimulation | inhibition, % at 10 µM | actives 14% (n = 2,400) | AID 488926;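 active = membrane potential signal drops by more than 5 SD from the mean control signal, in both duplicate plates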;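 also: plate controls were acetylcholine ECmax control wells for no effect and buffer only wells for full effect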
TRPC4/MOR mod = mouse TRPC4 off-target activity of TRPC6 modulators; shares compounds with TRPC6 inh; AID 488927; HEK293 TRPC4/mu-opioid, membrane potential fluorescence; actives 69% (n = 2,400); percent change from control (negative = decrease, positive = increase), % at 10 µM;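 active = membrane potential signal moved up or down beyond 5 SD of buffer control wells, in both duplicate plates, actives on both sides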;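 also: plate controls were assay buffer wells for no effect and DAMGO maximal-effect wells for full effect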
TRPC4 ctr inh 2 = mouse TRPC4 off-target activity of TRPC6 modulators, second screen. shares compounds with TRPC6 inh. HEK293 TRPC4/mu-opioid, membrane potential dye fluorescence; stimulated with maximal-effect DAMGO. inhibition, % at 10 µM. actives 55% (n = 2,400). AID 488928;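 active = drop in membrane potential signal beyond 5 SD of the control wells in both duplicate plates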;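 also: TRPC4 counter screen for TRPC6 hits run under conditions tuned for TRPC6 not TRPC4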
TRPC6 inh conf = confirmation of mouse TRPC6 inhibitors; actives 43% (n = 3,300); inhibition, % at 10 µM; shares compounds with TRPC6 inh; HEK293-TRPC6, membrane potential dye, ACh-evoked depolarization; AID 488960;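 active = fluorescence ratio falls more than 5 SD below the full-stimulation control mean, in both duplicate runs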;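 also: integrated fluorescence ratio of peak minus minimum over baseline after agonist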
TRPC6 act conf = confirmation of mouse TRPC6 activators | shares compounds with TRPC6 inh | HEK293-TRPC6 membrane potential dye fluorescence, FDSS | activation, % at 10 µM | actives 11% (n = 2,800) | AID 488961;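 active = ratio signal rise beyond 5 SD above unstimulated control wells' mean, seen in both duplicate runs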;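 also: plate controls were buffer EC0 wells for no effect and acetylcholine ECmax response for full effect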
An asterisk follows results filed as active; i = inactive; x = no result given; + = active, no number.

SMILES | TRPC4 potent | TRPC6 act | TRPC4 block | TRPC6 inh | TRPC4 agonist | HEK293 MPD ctr-2 | HEK293 MPD ctr 2-2 | TRPC4/MOR mod | TRPC4 ctr inh 2 | TRPC6 inh conf | TRPC6 act conf | others
Oc1[nH]c2ccc(Br)cc2c1N=NC(=S)NCC1CCCO1 (centres undefined) | i | i | i | -8.8* | i | x | x | x | x | i | i | TRPC4 spec 2=i;TRPC4 spec=i;HEK293 MPD ctr 2-1=i;HEK293 MPD ctr-1=i
COc1ccc(OCC(=O)N2c3ccc(C)cc3C3CN(C)CCC32)cc1 (centres undefined) | i | i | i | i | i | x | x | x | x | x | x
Cc1cc(C)n2nc(C(=O)N/N=C/c3ccccc3Cl)nc2n1 | i | i | i | i | i | x | x | x | x | x | x
Cc1cccc(NC(=O)c2cc(-c3ccc(C)c(C)c3O)n[nH]2)c1 | i | i | i | i | i | x | x | x | x | x | x
C#CC[N+](C)(C)CCCCCCCCCC | i | i | i | i | i | x | x | x | x | x | x
Cc1ccc(C)c(NC(=O)CN(C)C(=O)c2cccc(N3C(=O)CCC3=O)c2)c1 | i | i | i | i | i | x | x | x | x | x | x
CC(C)NC(=O)c1sc(=S)n2c1[nH]c(=O)c1ccc(C(=O)NCCc3ccc(Cl)cc3)cc12 | i | i | i | i | i | x | x | x | x | x | x
Cc1ccc2c(c1)sc(-c1ccc(N(C)C)cc1)[n+]2C | i | i | i | -5.5* | i | i | 84%* | i | i | 56%* | i
Cc1cc(Cl)ccc1C(=O)C1CCCN(C(=O)c2cc(C(C)C)no2)C1 (centres undefined) | i | i | i | -6.2* | i | 98%* | i | 20%* | i | 48%* | x
CCN(CCNC(=O)C1CCN(Cc2nc(-c3ccc(Cl)cc3)oc2C)CC1)c1ccccc1 | i | i | i | -6.6* | i | x | x | x | x | x | x
CC(C)CC(C)N1CCC(n2nccc2NC(=O)CCc2ccccc2)CC1 (centres undefined) | i | i | i | i | i | x | x | x | x | x | x
CC(=O)Nc1sc2c(c1C(N)=O)CCCC2 | i | i | i | i | i | x | x | x | x | x | x
CC(=O)c1c(C)nc2ccccc2c1N | i | i | i | -5.2* | i | -195%* | i | -32%* | i | i | i
CCn1ccnc1CN(C)C(=O)c1cc(COc2ccccc2SC)on1 | i | i | i | -7.5* | i | x | x | x | x | i | x | TRPC4 spec 2=i;TRPC4 spec=4.0%*;HEK293 MPD ctr 2-1=i;HEK293 MPD ctr-1=7.0%*
CC(=O)c1ccc(Nc2cc(C)nc3c(C)cc(C)cc23)cc1 | i | i | -6* | -6.9* | i | x | x | x | x | i | i | TRPC4 spec 2=i;TRPC4 spec=-21%*;HEK293 MPD ctr 2-1=i;HEK293 MPD ctr-1=-327%*
COc1ccc2nc(N(CCN(C)C)C(=O)c3ccc4c(c3)OCCO4)sc2c1 | i | i | i | -5.1* | i | i | i | -24%* | 72%* | 64%* | i
CC(=O)N1N=C(c2c(-c3ccccc3)c3cc(Br)ccc3[nH]c2=O)CC1c1ccco1 (centres undefined) | i | i | i | i | i | x | x | x | x | x | x
OCCN=c1cc(-c2ccccc2)oc2ccc(Cl)cc12 | i | i | i | -8.8* | i | x | x | x | x | 55%* | i | TRPC4 spec 2=67%*;TRPC4 spec=-28%*;HEK293 MPD ctr 2-1=i;HEK293 MPD ctr-1=-356%*
Cc1ccc(Oc2ccc(NC(=O)Cn3ccsc3=N)cc2)cc1 | i | i | i | -8.3* | 60* | x | x | x | x | 89%* | i | TRPC4 spec 2=29%*;TRPC4 spec=i;HEK293 MPD ctr 2-1=i;HEK293 MPD ctr-1=i
CCOC(=O)CSc1nc2ccsc2c(=O)n1C1CCN(C(=O)OCC)CC1 | i | 15* | i | -6.8* | i | 133%* | i | 34%* | i | i | 60%*
COc1ccc(CCNC(=O)c2cc3c(=O)n4ccccc4nc3n(C3CCCCC3)c2=N)cc1OC | i | i | i | i | i | x | x | x | x | x | x
COc1ccc(-c2nn(-c3ccccc3)cc2CNC(C)Cn2cncn2)c(F)c1 (centres undefined) | i | i | i | i | i | x | x | x | x | x | x
CC(C)(C)C(=O)Nc1cc(S(=O)(=O)N2CCCCC2)ccc1N1CCCCC1 | i | 16* | i | -10* | i | 180%* | i | 20%* | i | 43%* | 74%*
CCn1cnc2cc(NCc3ccc(Cl)cc3)ccc21 | i | i | i | -5.6* | i | i | i | i | 40%* | 48%* | i
O=C(NC1CCCCC1)C(c1ccco1)N(C(=O)c1csnn1)c1cccc(Cl)c1 (centres undefined) | i | i | i | i | i | x | x | x | x | x | x
Cc1cc(/C=C2\SC(=S)NC2=O)c(C)[nH]1 | i | 27* | i | -6.4* | i | 782%* | + | 107%* | 42%* | i | 164%*
CC#CC[N+](C)(C)CCCCCCCCCCCC | i | i | -8* | i | i | x | x | x | x | x | x
Nc1ccc(O)c2c1C(=O)c1ccccc1C2=O | i | i | i | -8.2* | i | -85%* | i | -40%* | 66%* | 42%* | i

Source: PubChem
